Data published in ChEMBL document CHEMBL4373711, “Development of 3,5-Dinitrophenyl-Containing 1,2,4-Triazoles and Their Trifluoromethyl Analogues as Highly Efficient Antitubercular Agents Inhibiting Decaprenylphosphoryl-β-d-ribofuranose 2'-Oxidase” (J Med Chem, 2019).
Active and inactive are the calls of the source.

Experiments:
[1] = test system: Mycobacterium tuberculosis; test: Antimycobacterial activity against Mycobacterium tuberculosis H37Rv CNCTC My 331/88 after 14 days; format: functional; conditions: H37Rv CNCTC My 331/88, 336 h
Summary of the method: (§1)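 M. tuberculosis strains (H37Rv and clinical MDR/XDR isolates) tested by microdilution in Šula's semisynthetic medium. Compounds were dissolved in DMSO and tested at 32 to 0.03 µM in twofold steps. Inoculum was a 1.0 McFarland suspension diluted 10-3. Plates were incubated at 37 °C and read at 14 and 21 days.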

[2] = test system: Mycobacterium tuberculosis; test: Antimycobacterial activity against Mycobacterium tuberculosis H37Rv CNCTC My 331/88 after 21 days; format: functional; conditions: H37Rv CNCTC My 331/88, 504 h; summary of the method: as §1
Mycobacterium avium [3] = test: Antimycobacterial activity against Mycobacterium avium CNCTC My 330/88 after 14 days; format: functional; conditions: CNCTC My 330/88, 336 h
Summary of the method: (§2)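 M. avium was tested by microdilution in Šula's semisynthetic medium, with compounds dissolved in DMSO and serially diluted from 1000 down to 1. Inoculum was a 1.0 McFarland suspension diluted 10-5. Plates were incubated at 37 °C and read at 14 and 21 days. […] Isoniazid and rifampicin served as standards.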

Mycobacterium avium [4] = test: Antimycobacterial activity against Mycobacterium avium CNCTC My 330/88 after 21 days; format: functional; conditions: CNCTC My 330/88, 504 h; summary of the method: as §2
Mycobacterium kansasii [5] = test: Antimycobacterial activity against Mycobacterium kansasii CNCTC My 235/80 after 7 days; format: functional; conditions: CNCTC My 235/80, 168 h
Summary of the method: (§3)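 Microdilution in Šula's semisynthetic medium; compounds in DMSO at 32–0.03 µM. Inoculum from 1.0 McFarland suspension diluted 10-4. […] Isoniazid and rifampicin as reference drugs.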

Mycobacterium kansasii [6] = test: Antimycobacterial activity against Mycobacterium kansasii CNCTC My 235/80 after 14 days; format: functional; conditions: CNCTC My 235/80, 336 h; summary of the method: as §3
Mycobacterium kansasii [7] = test: Antimycobacterial activity against Mycobacterium kansasii CNCTC My 235/80 after 21 days; format: functional; conditions: CNCTC My 235/80, 504 h; summary of the method: as §3
Mycobacterium kansasii [8] = test: Antimycobacterial activity against Mycobacterium kansasii 6509/96 after 7 days; format: functional; conditions: 6509/96, 168 h; summary of the method: as §3
Mycobacterium kansasii [9] = test: Antimycobacterial activity against Mycobacterium kansasii 6509/96 after 14 days; format: functional; conditions: 6509/96, 336 h; summary of the method: as §3
Mycobacterium kansasii [10] = test: Antimycobacterial activity against Mycobacterium kansasii 6509/96 after 21 days; format: functional; conditions: 6509/96, 504 h; summary of the method: as §3
Staphylococcus aureus [11] = test: Antibacterial activity against Staphylococcus aureus subsp. aureus ATCC 29213 CCM 4223 at highest concentration measured after 24 to 48 hrs by alamar blue dye based broth microdilution assay; format: functional, organism-based
Staphylococcus aureus [12] = test: Antibacterial activity against methicillin-resistant Staphylococcus aureus subsp. aureus ATCC 43300 CCM 4750 at highest concentration measured after 24 to 48 hrs by alamar blue dye based broth microdilution assay; format: functional, organism-based
[13] = test system: Staphylococcus epidermidis; test: Antibacterial activity against Staphylococcus epidermidis at highest concentration measured after 24 to 48 hrs by alamar blue dye based broth microdilution assay; format: functional, organism-based
Enterococcus faecalis = test: Antibacterial activity against Enterococcus faecalis ATCC 29212 CCM 4224 at highest concentration measured after 24 to 48 hrs by alamar blue dye based broth microdilution assay; format: functional, organism-based
Escherichia coli = test: Antibacterial activity against Escherichia coli ATCC 25922 CCM 3954 at highest concentration measured after 24 to 48 hrs by alamar blue dye based broth microdilution assay; format: functional, organism-based
Klebsiella pneumoniae = test: Antibacterial activity against Klebsiella pneumoniae at highest concentration measured after 24 to 48 hrs by alamar blue dye based broth microdilution assay; format: functional, organism-based
Serratia marcescens = test: Antibacterial activity against Serratia marcescens at highest concentration measured after 24 to 48 hrs by alamar blue dye based broth microdilution assay; format: functional, organism-based
Pseudomonas aeruginosa = test: Antibacterial activity against Pseudomonas aeruginosa ATCC 27853 CCM 3955 at highest concentration measured after 24 to 48 hrs by alamar blue dye based broth microdilution assay; format: functional, organism-based
Candida albicans = test: Antifungal activity against Candida albicans ATCC 24433 CCM 8320 at highest concentration measured after 24 to 48 hrs by alamar blue dye based broth microdilution assay; format: functional, organism-based
Pichia kudriavzevii = test: Antifungal activity against Candida krusei ATCC 6258 CCM8271 at highest concentration measured after 24 to 48 hrs by alamar blue dye based broth microdilution assay; format: functional, organism-based
Candida parapsilosis = test: Antifungal activity against Candida parapsilosis ATCC 22019 CCM 8260 at highest concentration measured after 24 to 48 hrs by alamar blue dye based broth microdilution assay; format: functional, organism-based
Candida tropicalis = test: Antifungal activity against Candida tropicalis ATCC 750 CCM 8264 at highest concentration measured after 24 to 48 hrs by alamar blue dye based broth microdilution assay; format: functional, organism-based
Aspergillus fumigatus = test: Antifungal activity against Aspergillus fumigatus ATCC 204305 at highest concentration measured after 24 to 48 hrs by alamar blue dye based broth microdilution assay; format: functional, organism-based
Aspergillus flavus = test: Antifungal activity against Aspergillus flavus CCM 8363 at highest concentration measured after 24 to 48 hrs by alamar blue dye based broth microdilution assay; format: functional, organism-based
Lichtheimia corymbifera = test: Antifungal activity against Lichtheimia corymbifera CCM 8077 at highest concentration measured after 24 to 48 hrs by alamar blue dye based broth microdilution assay; format: functional, organism-based
[14] = test system: Trichophyton interdigitale; test: Antifungal activity against Trichophyton interdigitale ATCC 9533 CCM 8377 at highest concentration measured after 72 to 120 hrs by alamar blue dye based broth microdilution assay; format: functional

CCCCCCc1nnc(SCc2cc([N+](=O)[O-])cc([N+](=O)[O-])c2)n1Cc1ccccc1
250 µM: MIC99 (Mycobacterium avium [3]) | MIC99 (Mycobacterium avium [4])
inactive: Activity (Staphylococcus aureus [11]) | Activity (Staphylococcus aureus [12]) | Activity [13] | Activity (Enterococcus faecalis) | Activity (Escherichia coli) | Activity (Klebsiella pneumoniae) | Activity (Serratia marcescens) | Activity (Pseudomonas aeruginosa) | Activity (Candida albicans) | Activity (Pichia kudriavzevii) | Activity (Candida parapsilosis) | Activity (Candida tropicalis) | Activity (Aspergillus fumigatus) | Activity (Aspergillus flavus) | Activity (Lichtheimia corymbifera) | Activity [14]
1 µM: MIC99 (Mycobacterium kansasii [5])
2 µM: MIC99 [1] | MIC99 [2] | MIC99 (Mycobacterium kansasii [6]) | MIC99 (Mycobacterium kansasii [7]) | MIC99 (Mycobacterium kansasii [8])
4 µM: MIC99 (Mycobacterium kansasii [9]) | MIC99 (Mycobacterium kansasii [10])

O=[N+]([O-])c1cc(CSc2nnc(C3CCCCC3)n2Cc2ccccc2)cc([N+](=O)[O-])c1
250 µM: MIC99 (Mycobacterium avium [3]) | MIC99 (Mycobacterium avium [4])
inactive: Activity (Staphylococcus aureus [11]) | Activity (Staphylococcus aureus [12]) | Activity [13] | Activity (Enterococcus faecalis) | Activity (Escherichia coli) | Activity (Klebsiella pneumoniae) | Activity (Serratia marcescens) | Activity (Pseudomonas aeruginosa) | Activity (Candida albicans) | Activity (Pichia kudriavzevii) | Activity (Candida parapsilosis) | Activity (Candida tropicalis) | Activity (Aspergillus fumigatus) | Activity (Aspergillus flavus) | Activity (Lichtheimia corymbifera) | Activity [14]
2 µM: MIC99 [1]
4 µM: MIC99 [2] | MIC99 (Mycobacterium kansasii [5]) | MIC99 (Mycobacterium kansasii [6]) | MIC99 (Mycobacterium kansasii [7]) | MIC99 (Mycobacterium kansasii [8]) | MIC99 (Mycobacterium kansasii [9]) | MIC99 (Mycobacterium kansasii [10])

O=[N+]([O-])c1cc(-c2nnc(SCc3ccccc3)n2Cc2ccc(Cl)cc2Cl)cc([N+](=O)[O-])c1
inactive: Activity (Staphylococcus aureus [11]) | Activity (Staphylococcus aureus [12]) | Activity [13] | Activity (Enterococcus faecalis) | Activity (Escherichia coli) | Activity (Klebsiella pneumoniae) | Activity (Serratia marcescens) | Activity (Pseudomonas aeruginosa) | Activity (Candida albicans) | Activity (Pichia kudriavzevii) | Activity (Candida parapsilosis) | Activity (Candida tropicalis) | Activity (Aspergillus fumigatus) | Activity (Aspergillus flavus) | Activity (Lichtheimia corymbifera) | Activity [14]
4 µM: MIC99 (Mycobacterium kansasii [6]) | MIC99 (Mycobacterium kansasii [7]) | MIC99 (Mycobacterium kansasii [8]) | MIC99 (Mycobacterium kansasii [9]) | MIC99 (Mycobacterium kansasii [10])
2 µM: MIC99 [1] | MIC99 [2] | MIC99 (Mycobacterium kansasii [5])
16 µM: MIC99 (Mycobacterium avium [3]) | MIC99 (Mycobacterium avium [4])

O=[N+]([O-])c1cc(CSc2nnc(-c3ccc(O)cc3)n2Cc2ccccc2)cc([N+](=O)[O-])c1
inactive: Activity (Staphylococcus aureus [11]) | Activity (Staphylococcus aureus [12]) | Activity [13] | Activity (Enterococcus faecalis) | Activity (Escherichia coli) | Activity (Klebsiella pneumoniae) | Activity (Serratia marcescens) | Activity (Pseudomonas aeruginosa) | Activity (Candida albicans) | Activity (Pichia kudriavzevii) | Activity (Candida parapsilosis) | Activity (Candida tropicalis) | Activity (Aspergillus fumigatus) | Activity (Aspergillus flavus) | Activity (Lichtheimia corymbifera) | Activity [14]
16 µM: MIC99 [1] | MIC99 [2] | MIC99 (Mycobacterium kansasii [6]) | MIC99 (Mycobacterium kansasii [7]) | MIC99 (Mycobacterium kansasii [9]) | MIC99 (Mycobacterium kansasii [10])
8 µM: MIC99 (Mycobacterium kansasii [5]) | MIC99 (Mycobacterium kansasii [8])
250 µM: MIC99 (Mycobacterium avium [3]) | MIC99 (Mycobacterium avium [4])
